# Screening results (PubChem)
# Sampled rows, rich in hits. Any-hit rate of the full collection: about 3.1%.
# RBBP9 inh – blocks human serine hydrolase RBBP9; O75884; recombinant RBBP9, FP-Rh probe fluorescence polarization; inhibition, % at 7.94 µM; 220,000 tested, 0.2% active; AID 1515;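 active means inhibition above the campaign mean of all tested compounds plus 3 SD, cut at about 14% in these data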
#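 system = RBBP9 protein | input = RBBP9 at 2.5 µM in dispensed solution, before mixing | measured by = fluorescence polarization (mP), excitation 525 nm, emission 598 nm | incubation = enzyme-compound preincubation 30 min, then probe labeling 45 min, 25 °C | buffer or medium = Tris-NaCl-Pluronic buffer, pH 8.0 | compound = single dose 7.94 µM | also added = FP-Rh probe, 375 nM dispensing solution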
# PRMT1 FP inh – PRMT1 (human) inhibition, primary screen; Q99873; recombinant PRMT1, activity-based probe fluorescence polarization; inhibition, % at 2.79 µM; 370,000 tested, 1.3% active;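 active means inhibition above about 21% made by adding two undisclosed values, limit read from the data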
# LEDGF integ inh – blocks HIV-1 LEDGF/p75-dependent DNA integration; inhibition, % at 3.7 µM; TR-FRET IN-LEDGF/p75 DNA integration, Eu/Cy5; 370,000 tested, 0.64% active;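 active means inhibition above the screen-wide mean plus 3 SD, cut at about 13% in these data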;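 further: signal is the Cy5 over europium emission ratio at 671 and 618 nm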
# UHRF1 binding – human UHRF1 methylated DNA binding inhibitors; Q96T88; UHRF1 binding to methylated oligo, TR-FRET; inhibition, % at 4.4 µM; 370,000 tested, 0.75% active; in the data active means inhibition above about 21%;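 further: UHRF1 SRA domain binding a hemimethylated CpG hairpin DNA probe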
# ABHD5-PLIN5 inh – inhibitors of human ABHD5-perilipin-5 interaction; inhibition, % at 4 µM; Split G. princeps luciferase complementation, luminescence, 4 h; 360,000 tested, 0.78% active; Q00G26+Q8WTS1;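 active means inhibition above the mean inhibition across every tested compound plus 3 SD, cut at about 22% in these data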
# Target sequence (Q00G26 whole entry, looked up): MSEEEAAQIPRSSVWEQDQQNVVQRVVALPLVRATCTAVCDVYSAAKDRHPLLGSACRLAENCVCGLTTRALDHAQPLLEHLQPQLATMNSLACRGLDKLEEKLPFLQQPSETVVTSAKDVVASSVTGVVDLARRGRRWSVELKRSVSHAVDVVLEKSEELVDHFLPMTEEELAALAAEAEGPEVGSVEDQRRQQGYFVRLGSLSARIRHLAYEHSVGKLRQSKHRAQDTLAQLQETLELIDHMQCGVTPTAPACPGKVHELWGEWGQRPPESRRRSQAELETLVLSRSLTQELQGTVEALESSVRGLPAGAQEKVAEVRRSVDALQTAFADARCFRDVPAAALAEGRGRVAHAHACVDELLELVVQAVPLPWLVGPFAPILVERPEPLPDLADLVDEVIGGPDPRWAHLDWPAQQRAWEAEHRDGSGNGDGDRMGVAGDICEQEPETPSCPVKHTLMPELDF
# Target sequence (Q8WTS1 whole entry, looked up): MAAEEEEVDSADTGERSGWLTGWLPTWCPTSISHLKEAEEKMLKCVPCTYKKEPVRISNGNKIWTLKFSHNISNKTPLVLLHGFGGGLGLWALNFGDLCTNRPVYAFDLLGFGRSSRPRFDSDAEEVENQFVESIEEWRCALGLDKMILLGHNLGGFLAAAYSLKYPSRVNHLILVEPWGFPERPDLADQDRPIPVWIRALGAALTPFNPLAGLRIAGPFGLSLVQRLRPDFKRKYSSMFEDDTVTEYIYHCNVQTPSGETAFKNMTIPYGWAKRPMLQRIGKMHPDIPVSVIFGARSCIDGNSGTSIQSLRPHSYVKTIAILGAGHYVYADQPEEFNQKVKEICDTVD
# MBD2 inh – blocks human MBD2 binding to methylated DNA. Q9UBB5. TR-FRET, MBD2 binding to methylated oligonucleotide. inhibition, % at 4.4 µM. 370,000 tested, 0.31% active. AID 686964; in the data active means inhibition above about 13%
# ABHD5-PLIN5 conf – confirmation of human ABHD5-PLIN5 interaction inhibitors; shares compounds with ABHD5-PLIN5 inh; biochemical ABHD5-PLIN5 interaction, luminescence; inhibition, % at 4 µM; 2,200 tested, 67% active; in the data active means inhibition above about 23%
# HNF4 split-luc – HNF4 split-luciferase signal hit, counter-screen | 2,200 tested, 77% active | HNF4 dimerization, luminescence, biochemical | shares compounds with ABHD5-PLIN5 inh | inhibition, % at 4 µM;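 active means mean inhibition across replicate wells exceeding the computed hit threshold, cut at about 13% in these data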;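 further: light from luciferase halves that rejoin when HNF4 fusion proteins dimerize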
# Numbers stand for hits; 0 = inactive; - = no result shown.
SMILES,RBBP9 inh,PRMT1 FP inh,LEDGF integ inh,UHRF1 binding,ABHD5-PLIN5 inh,MBD2 inh,ABHD5-PLIN5 conf,HNF4 split-luc
O=c1[nH]c(/C=C\c2cccc(Cl)c2)nc(O)c1[N+](=O)[O-],-,0,0,0,51,0,88,75
Cn1c(=O)c(=O)n(C)c2cc([N+](=O)[O-])c([N+](=O)[O-])cc21,0,0,0,0,100,0,0,0
O=C(C=Cc1ccco1)c1cc(Cl)ccc1O,-,0,0,0,27,0,53,34
Cc1nc(Cl)c(C(=O)NCCC(C)C)c(C)c1[N+](=O)[O-],0,0,0,0,0,0,-,-
COCCCN1CN(S(=O)(=O)c2ccc(C)cc2C)c2nc3ccccc3nc21,-,0,0,0,28,0,0,15
CN(CCCOC(=O)CC1C=CCC1)C1CN(Cc2cn(Cc3ccccc3Cl)nn2)S(=O)(=O)C1 (configuration not stated),-,0,0,0,-,0,-,-
Cc1ccc(-c2nc(C3CCCN(S(=O)(=O)c4ccccc4)C3)no2)cc1 (configuration not stated),-,0,0,0,-,0,-,-
CC(C)c1ccc(NC(=O)c2csnn2)cc1,0,0,0,0,24,0,0,0
COc1ccc(CCC(=O)Nc2c(-c3ccc(N(C)C)cc3)[nH][nH]c2=O)cc1,-,0,28,0,86,0,0,79
CCOC(=O)[C@]12CCCC3=C1N(CCC3)C(=O)[C@@H](CC(=O)NCc1ccc(C)o1)C2,-,0,0,0,-,0,-,-
O=[N+]([O-])c1ccc(-[n+]2ccc3ccccc3c2)c([N+](=O)[O-])c1,-,0,0,0,29,0,62,58
CCCC[n+]1c2ccccc2cc2ccccc21,-,0,0,0,87,0,102,100
COc1ccc(NC(=O)CN(C)C(=O)c2cc3c(s2)CCC3)cc1,-,-,-,-,0,-,-,-
COCC(=O)N[C@@H]1C[C@@H]2O[C@H](CO)CC[C@@H]2O[C@@H]1CCc1ccc(-c2ccccc2)cc1,-,0,0,0,-,0,-,-
Cc1ccc(Cl)cc1-n1c(=O)cc(N2CCN(C(=O)c3ccco3)CC2)[nH]c1=O,0,0,0,0,23,0,0,0
Cc1ccc(Cn2nnc3c2-c2ccccc2S(=O)(=O)N(C)C3)cc1,-,0,0,0,-,0,-,-
COc1cccc(C2C(C(=O)c3ccc(C)o3)=C(O)C(=O)N2c2cc(C)on2)c1 (configuration not stated),-,0,0,0,0,0,-,-
CN(C)CCCN(C(=O)CCS(=O)(=O)c1ccccc1)c1nc2cc3c(cc2s1)OCO3,-,0,0,0,26,0,0,49
Nc1ncnc2c1ncn2[C@@H]1O[C@H](C(=O)N[C@@H](CCc2ccccc2)C(=O)N2CCN(CC(=O)N3CCCC3)CC2)[C@@H](O)[C@H]1O,-,0,0,0,-,0,-,-
O=c1[nH]c(/C=C/c2cccnc2)c([N+](=O)[O-])c(=O)[nH]1,0,0,0,0,40,0,56,41
COC[C@@H](O)[C@H]1OCc2cc(OC)ccc2[C@@H]1/C=C/c1ccccc1,-,0,0,0,-,0,-,-
O=C(c1cccc(I)c1)N1CCC(Oc2cccnc2)CC1,-,0,0,0,-,0,-,-
Oc1ccc(Cl)cc1-c1cc(-c2ccco2)[nH]n1,0,0,0,0,0,0,-,-
O=c1[nH][nH]c2c1[C@H](c1ccc(F)cc1)O[C@H](C1CCCCC1)C2,-,0,0,0,28,0,0,26
COc1cc(/C=C/c2[nH]c(=O)[nH]c(=O)c2[N+](=O)[O-])cc([N+](=O)[O-])c1O,-,0,0,0,33,0,44,33
COc1cccc(NC(=O)c2cc(-c3ccc(C)o3)nc3ccccc23)c1,-,0,0,0,0,0,-,-
Cc1noc(/C=C/c2cccnc2)c1[N+](=O)[O-],-,0,0,0,37,0,48,33
CCC(C)[C@H](NC(=O)[C@H](CC(C)C)NC(=O)OC(C)(C)C)C(=O)N[C@@H](Cc1ccccc1)C(=O)OC (some centres not stated),-,0,0,0,-,0,-,-
COc1cc2c(cc1NC(=O)CSc1nnc(-c3ccccc3F)n1-c1ccc(C)cc1)oc1ccccc12,-,0,0,0,-,0,-,-
